Assay results: publication PMC6568325 (ACS chemical biology, 2018)

Assays:
CjMTAN [1] = molecular target: T1, CjMTAN (Campylobacter jejuni subsp. jejuni, UniProt Z9IB28FKP7); experiment: CjMTAN inhibition by transition-state analogues; format: biochemical; settings: for Ki: from initial rates, MTA 1 mM, 25 °C, pH 7.4
CjMTAN [2] = molecular target: T1, CjMTAN; experiment: CjMTAN substrate specificity, steady-state kinetics; format: biochemical; settings: 25 °C; for Km / kcat: substrate of CjMTAN, 50 mM Hepes-KOH pH 7.4; for h (Hill coefficient): substrate saturation, sigmoidal fit, pH 7.4
In short: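 Recombinant N-terminally His6-tagged CjMTAN from strain 81-176, expressed in E. coli and Ni-NTA purified. Substrate varied from 1 to 100 µM, with stock concentrations set by A260. Reaction contained 1 U xanthine oxidase to convert released adenine to 2,8-dihydroxyadenine, read at 305 nm (15.5 mM–1 cm–1). Started with 50 nM enzyme and followed up to 5 min. Initial rates in duplicate or triplicate, fitted to Michaelis-Menten and/or allosteric sigmoidal equations.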

C. jejuni [3] = experiment: C. jejuni growth IC50 on Mueller-Hinton agar; format: cell-based; settings: Campylobacter jejuni, 144 h, read-out: IC50 C. jejuni growth
C. jejuni [4] = experiment: C. jejuni growth IC50 in liquid culture media; format: cell-based; settings: Campylobacter jejuni, 16.4 h, read-out: IC50 C. jejuni growth

Molecule: 5′-deoxy-5′-Pro-DADMe-ImmA [PDIA]
- Ki (CjMTAN [1]): 5.1 ± 0.6 nM

Molecule: 5′-methylthioadenosine
- Km (CjMTAN [2]): 7.1 ± 0.7 µM
- kcat (CjMTAN [2]): 0.80 ± 0.02 s⁻¹

Molecule: C[C@H]1O[C@@H](n2cnc3c(N)ncnc32)[C@H](O)[C@@H]1O [5′-deoxyadenosine]
- Km (CjMTAN [2]): 21.4 ± 1.3 µM
- kcat (CjMTAN [2]): 0.92 ± 0.02 s⁻¹
- h (Hill coefficient) (CjMTAN [2]): 1.8 ± 0.2

Molecule: Nc1ncnc2c1ncn2[C@@H]1O[C@H](CCC(=O)c2cccc(C(=O)O)c2)[C@@H](O)[C@H]1O [6-amino-6-deoxyfutalosine]
- Km (CjMTAN [2]): 3.5 ± 0.4 µM
- kcat (CjMTAN [2]): 0.27 ± 0.01 s⁻¹

Molecule: CCCCSC[C@H]1CN(Cc2c[nH]c3c(N)ncnc23)C[C@@H]1O [BTDIA, BuS-DADMe-ImmA]
- slow-onset inhibition (CjMTAN [1]; CjMTAN): slow-onset tight-binding inhibitors
- Ki (CjMTAN [1]): 4.1 ± 1 nM

Molecule: Nc1ncnc2c(CN3C[C@H](CO)[C@@H](O)C3)c[nH]c12 [DIA]
- fold difference in affinity between MTDIA and DIA (CjMTAN [1]; MTDIA 2.9 nM vs DIA 2.7 μM): ~1000 fold
- Ki (CjMTAN [1]): 2610 ± 332 nM

Molecule: CNC(C)C1CCC(N)C(OC2C(N)CC(N)C(OC3OCC(C)(O)C(NC)C3O)C2O)O1 (centres unmarked) [Gentamicin]
- IC50 (C. jejuni [3]): 390 ± 60 nM
- IC50 (C. jejuni [4]): 2100 ± 100 nM

Molecule: CSC[C@H]1N[C@@H](c2c[nH]c3c(N)ncnc23)[C@H](O)[C@@H]1O [MTIA]
- Ki (CjMTAN [1]): 32.3 ± 3.4 nM

Molecule: CSC[C@H]1O[C@@H](n2ccc3c(N)ncnc32)[C@H](O)[C@@H]1O [MTT]
- Ki (CjMTAN [1]): 22100 ± 6080 nM

Molecule: Nc1ncnc2c(CN3CC(O)C(CSc4ccccc4)C3)c[nH]c12 (centres unmarked) [PhTDIA]
- Ki (CjMTAN [1]): 5.3 ± 0.3 nM

Molecule: Nc1ncnc2c1ncn2[C@@H]1O[C@H](CSCC[C@H](N)C(=O)O)[C@@H](O)[C@H]1O [S-5′-Adenosyl-L-homocysteine, S-5′-adenosyl-L-homocysteine]
- Km (CjMTAN [2]): 12.2 ± 1.5 µM
- kcat (CjMTAN [2]): 0.55 ± 0.03 s⁻¹
- h (Hill coefficient) (CjMTAN [2]): 2.6 ± 0.7

Molecule: Nc1ncnc2c1ncn2[C@@H]1O[C@H](CO)[C@@H](O)[C@H]1O [adenosine]
- Km (CjMTAN [2]): 7.5 ± 0.6 µM
- kcat (CjMTAN [2]): 0.30 ± 0.01 s⁻¹

Molecule: Nc1ncnc2c(CN3CC(O)C(CSc4ccc(Cl)cc4)C3)c[nH]c12 (centres unmarked) [pCPTDIA]
- Ki (CjMTAN [1]): 4.8 ± 0.3 nM
